From ChEMBL document CHEMBL4689842, “EUbOPEN Chemogenomics Library wave 1” (2021)

System: U2OS
Assay: Multiplex assay against U2OS
Assay type: toxicity, cell-based
Details: human
Summary of the method: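 Cells were classed with CellPathfinder machine-learning gating, first as Hoechst high-intensity objects or normal cells, then (normal cells) as healthy, pyknosed or fragmented nuclei, and finally (pyknosed cells) as mitotic or apoptotic. Staining of live cells at seeding used Hoechst33342, BioTracker Green Microtubule Cytoskeleton Dye, MitoTracker Red and Annexin V Alexa Fluor 680, with imaging on a CQ1 microscope at 37°C and 5% CO2 after compound addition. Tubulin, mitochondrial-mass and membrane-permeability phenotypes are per cents of healthy-nucleus cells.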

[1] = 12 h, 1 µM, compound concentration 1 uM, replicate 1
[2] = 12 h, 1 µM, compound concentration 1 uM, replicate 2
[3] = 12 h, 10 µM, compound concentration 10 uM, replicate 1
[4] = 12 h, 10 µM, compound concentration 10 uM, replicate 2
[5] = 24 h, 1 µM, compound concentration 1 uM, replicate 1
[6] = 24 h, 1 µM, compound concentration 1 uM, replicate 2
[7] = 24 h, 10 µM, compound concentration 10 uM, replicate 1
[8] = 24 h, 10 µM, compound concentration 10 uM, replicate 2
[9] = 48 h, 1 µM, compound concentration 1 uM, replicate 1
[10] = 48 h, 1 µM, compound concentration 1 uM, replicate 2
[11] = 48 h, 10 µM, compound concentration 10 uM, replicate 1
[12] = 48 h, 10 µM, compound concentration 10 uM, replicate 2

CC(Cc1ccc(O)c(O)c1)C(C)Cc1ccc(O)c(O)c1 (stereo not drawn) [NORDIHYDROGUAIARETIC ACID]
Population Apoptotic (%) [1]: 64%
Population Fragmented Nuclei (%) [1]: 11%
Population Healthy Nuclei (%) [1]: 75%
Population Hoechst High Intensity Objects (%) [1]: 8%
Population Membrane Permeable-Phenotype (%) [1]: 3%
Population Mitochondria Different-Phenotype (%) [1]: 8%
Population Mitotic Cells (%) [1]: 35%
Population Normal (%) [1]: 91%
Population Pyknosed Nuclei (%) [1]: 12%
Population Tubulin-Different-Phenotype (%) [1]: 10%
Population Apoptotic (%) [2]: 0%
Population Fragmented Nuclei (%) [2]: 3%
Population Healthy Nuclei (%) [2]: 93%
Population Hoechst High Intensity Objects (%) [2]: 15%
Population Membrane Permeable-Phenotype (%) [2]: 0%
Population Mitochondria Different-Phenotype (%) [2]: 1%
Population Mitotic Cells (%) [2]: 100%
Population Normal (%) [2]: 84%
Population Pyknosed Nuclei (%) [2]: 3%
Population Tubulin-Different-Phenotype (%) [2]: 25%
Population Apoptotic (%) [3]: 35%
Population Fragmented Nuclei (%) [3]: 19%
Population Healthy Nuclei (%) [3]: 64%
Population Hoechst High Intensity Objects (%) [3]: 14%
Population Membrane Permeable-Phenotype (%) [3]: 7%
Population Mitochondria Different-Phenotype (%) [3]: 12%
Population Mitotic Cells (%) [3]: 64%
Population Normal (%) [3]: 85%
Population Pyknosed Nuclei (%) [3]: 16%
Population Tubulin-Different-Phenotype (%) [3]: 30%
Population Apoptotic (%) [4]: 0%
Population Fragmented Nuclei (%) [4]: 2%
Population Healthy Nuclei (%) [4]: 91%
Population Hoechst High Intensity Objects (%) [4]: 6%
Population Membrane Permeable-Phenotype (%) [4]: 2%
Population Mitochondria Different-Phenotype (%) [4]: 10%
Population Mitotic Cells (%) [4]: 100%
Population Normal (%) [4]: 93%
Population Pyknosed Nuclei (%) [4]: 5%
Population Tubulin-Different-Phenotype (%) [4]: 38%
Population Apoptotic (%) [5]: 45%
Population Fragmented Nuclei (%) [5]: 12%
Population Healthy Nuclei (%) [5]: 78%
Population Hoechst High Intensity Objects (%) [5]: 7%
Population Membrane Permeable-Phenotype (%) [5]: 4%
Population Mitochondria Different-Phenotype (%) [5]: 7%
Population Mitotic Cells (%) [5]: 54%
Population Normal (%) [5]: 92%
Population Pyknosed Nuclei (%) [5]: 8%
Population Tubulin-Different-Phenotype (%) [5]: 11%
Population Apoptotic (%) [6]: 0%
Population Fragmented Nuclei (%) [6]: 2%
Population Healthy Nuclei (%) [6]: 94%
Population Membrane Permeable-Phenotype (%) [6]: 0%
Population Mitochondria Different-Phenotype (%) [6]: 8%
Population Mitotic Cells (%) [6]: 100%
Population Pyknosed Nuclei (%) [6]: 2%
Population Tubulin-Different-Phenotype (%) [6]: 23%
Population Apoptotic (%) [7]: 61%
Population Fragmented Nuclei (%) [7]: 18%
Population Healthy Nuclei (%) [7]: 68%
Population Hoechst High Intensity Objects (%) [7]: 14%
Population Membrane Permeable-Phenotype (%) [7]: 10%
Population Mitochondria Different-Phenotype (%) [7]: 15%
Population Mitotic Cells (%) [7]: 38%
Population Normal (%) [7]: 85%
Population Pyknosed Nuclei (%) [7]: 12%
Population Tubulin-Different-Phenotype (%) [7]: 59%
Population Apoptotic (%) [8]: 16%
Population Fragmented Nuclei (%) [8]: 2%
Population Healthy Nuclei (%) [8]: 90%
Population Hoechst High Intensity Objects (%) [8]: 5%
Population Membrane Permeable-Phenotype (%) [8]: 1%
Population Mitochondria Different-Phenotype (%) [8]: 9%
Population Mitotic Cells (%) [8]: 83%
Population Normal (%) [8]: 94%
Population Pyknosed Nuclei (%) [8]: 7%
Population Tubulin-Different-Phenotype (%) [8]: 61%
Population Apoptotic (%) [9]: 43%
Population Fragmented Nuclei (%) [9]: 9%
Population Healthy Nuclei (%) [9]: 81%
Population Hoechst High Intensity Objects (%) [9]: 2%
Population Membrane Permeable-Phenotype (%) [9]: 2%
Population Mitochondria Different-Phenotype (%) [9]: 18%
Population Mitotic Cells (%) [9]: 56%
Population Normal (%) [9]: 97%
Population Pyknosed Nuclei (%) [9]: 8%
Population Tubulin-Different-Phenotype (%) [9]: 14%
Population Apoptotic (%) [10]: 20%
Population Fragmented Nuclei (%) [10]: 8%
Population Healthy Nuclei (%) [10]: 86%
Population Hoechst High Intensity Objects (%) [10]: 6%
Population Membrane Permeable-Phenotype (%) [10]: 4%
Population Mitochondria Different-Phenotype (%) [10]: 9%
Population Mitotic Cells (%) [10]: 80%
Population Normal (%) [10]: 93%
Population Pyknosed Nuclei (%) [10]: 5%
Population Tubulin-Different-Phenotype (%) [10]: 30%
Population Apoptotic (%) [11]: 72%
Population Fragmented Nuclei (%) [11]: 15%
Population Healthy Nuclei (%) [11]: 74%
Population Hoechst High Intensity Objects (%) [11]: 9%
Population Membrane Permeable-Phenotype (%) [11]: 6%
Population Mitochondria Different-Phenotype (%) [11]: 18%
Population Mitotic Cells (%) [11]: 27%
Population Normal (%) [11]: 90%
Population Pyknosed Nuclei (%) [11]: 9%
Population Tubulin-Different-Phenotype (%) [11]: 76%
Population Apoptotic (%) [12]: 66%
Population Fragmented Nuclei (%) [12]: 1%
Population Healthy Nuclei (%) [12]: 92%
Population Hoechst High Intensity Objects (%) [12]: 6%
Population Membrane Permeable-Phenotype (%) [12]: 4%
Population Mitochondria Different-Phenotype (%) [12]: 16%
Population Mitotic Cells (%) [12]: 33%
Population Normal (%) [12]: 93%
Population Pyknosed Nuclei (%) [12]: 6%
Population Tubulin-Different-Phenotype (%) [12]: 77%
